According to PMC9521027 (ACS Omega, 2022):
Numbering of substitutions follows the chain as printed.

Columns and labels:
[1] = target: T1, URAT1 K393D mutant (Homo sapiens, UniProt Q96S37, K393D); experiment: 14C-uric acid uptake assay in transfected HEK293 cells; format: cell-based; conditions: K393D, HEK293 cells
T1 sequence (Q96S37 1-553 K393D): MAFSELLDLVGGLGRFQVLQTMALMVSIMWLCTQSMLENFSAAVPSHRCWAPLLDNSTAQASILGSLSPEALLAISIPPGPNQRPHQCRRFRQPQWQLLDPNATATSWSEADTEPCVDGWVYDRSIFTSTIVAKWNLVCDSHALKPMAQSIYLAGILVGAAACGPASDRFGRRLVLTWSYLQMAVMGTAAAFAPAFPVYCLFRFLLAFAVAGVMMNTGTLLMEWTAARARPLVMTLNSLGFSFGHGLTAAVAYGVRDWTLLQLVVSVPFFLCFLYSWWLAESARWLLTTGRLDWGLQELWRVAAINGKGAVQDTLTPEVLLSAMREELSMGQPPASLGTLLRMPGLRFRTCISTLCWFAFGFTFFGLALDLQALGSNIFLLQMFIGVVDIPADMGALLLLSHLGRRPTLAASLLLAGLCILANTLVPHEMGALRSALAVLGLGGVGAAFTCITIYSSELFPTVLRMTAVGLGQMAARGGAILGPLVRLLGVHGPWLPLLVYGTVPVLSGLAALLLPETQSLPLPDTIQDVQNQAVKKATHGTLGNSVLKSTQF

[2] = target: T2, URAT1 K393E mutant (Homo sapiens, UniProt Q96S37, K393E); experiment: as above; format: cell-based; conditions: K393E, HEK293 cells
T2 sequence (Q96S37 1-553 K393E): T1 sequence (Q96S37 1-553 K393D) with D393E

[3] = target: T3, URAT1 K393R mutant (Homo sapiens, UniProt Q96S37, K393R); experiment: Competitive inhibition test of unlabeled uric acid on 14C-uric acid uptake; format: cell-based
T3 sequence (Q96S37 1-553 K393R): T1 sequence (Q96S37 1-553 K393D) with D393R

[4] = target: T3, URAT1 K393R mutant; experiment: 14C-uric acid binding assay with membrane protein; conditions: 2.5 μg membrane protein, 25 μM 14C-uric acid, 30 min
[5] = target: T4, URAT1 K393A mutant (Homo sapiens, UniProt Q96S37, K393A); experiment: 14C-uric acid binding assay with membrane protein; conditions: 2.5 μg membrane protein, 25 μM 14C-uric acid, 30 min
T4 sequence (Q96S37 1-553 K393A): T1 sequence (Q96S37 1-553 K393D) with D393A
Outline: (§1)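 Membranes came from HEK293 cells transiently transfected (Lipofectamine 3000) with sequence-confirmed site-directed K393 mutant hURAT1 plasmids; control membranes came from cells transfected with pECFP empty vector. Cells were harvested in ice-cold 25 mM HEPES pH 7.3 with 125 mM sodium gluconate, and membranes were extracted with a kit. Protein was incubated at room temperature, then rapid-filtered, washed with ice-cold DPBS, dissolved in 0.1 M NaOH and scintillation-counted. n = 3, mean ± SD.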

[6] = target: T1, URAT1 K393D mutant; experiment: 14C-uric acid binding assay with membrane protein; conditions: 2.5 μg membrane protein, 25 μM 14C-uric acid, 30 min
Outline: as §1

[7] = target: T2, URAT1 K393E mutant; experiment: 14C-uric acid binding assay with membrane protein; conditions: 2.5 μg membrane protein, 25 μM 14C-uric acid, 30 min
Outline: as §1

O=c1[nH]c(=O)c2[nH]c(=O)[nH]c2[nH]1 [uric acid]
14C-urate transport capacity lost compared with WT [1]: 70–80% | 14C-urate transport capacity lost compared with WT [2]: 70–80% | IC50 [3]: 113 ± 10.1 µM | 14C-uric acid binding capacity compared with WT [4]: similar | 14C-uric acid binding compared with WT [5]: significant loss | 14C-uric acid binding compared with WT [6]: significant loss | 14C-uric acid binding compared with WT [7]: significant loss
